From ChEMBL document CHEMBL1152636, “Synthesis and biological evaluation of 14-(aminoalkyl-aminomethyl)aromathecins as topoisomerase I inhibitors: investigating the hypothesis of shared structure-activity relationships” (2009) come the findings set out here.

In one assay the test system is SN12C. In words: Cytotoxicity against human SN12C cells. Type of assay: functional. The gist of the method:
(§1)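 NCI ~60 human tumor cell line screen; after a single-dose pass at 10−5 M, selected compounds run at five concentrations from 10−8 to 10−4 M; GI50 reported per cell line.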

A further assay has as its system HOP-62. Nature of the assay: Cytotoxicity against human HOP62 cells. In kind it is functional. The gist of the method:
as §1

The subject of a further assay is SF-539. Nature of the assay: Cytotoxicity against human SF539 cells. Type of assay: functional. The procedure, abridged: as §1
In the next assay the test system is MDA-MB-435. Nature of the assay: Cytotoxicity against human MDA-MB-435 cells. In kind it is functional. The gist of the method: as §1
In the next assay the test system is DU-145. Nature of the assay: Cytotoxicity against human DU145 cells. In kind it is functional. The gist of the method: as §1
The next assay relates to HCT-116. Nature of the assay: Cytotoxicity against human HCT116 cells. Type of assay: functional. The procedure, abridged:
as §1

The subject of a further assay is UACC-62. Nature of the assay: Cytotoxicity against human UACC62 cells. In kind it is functional. The gist of the method: as §1
Assay [1] addresses T1, DNA topoisomerase 1 (Homo sapiens) (UniProt P11387).
T1 sequence (whole entry): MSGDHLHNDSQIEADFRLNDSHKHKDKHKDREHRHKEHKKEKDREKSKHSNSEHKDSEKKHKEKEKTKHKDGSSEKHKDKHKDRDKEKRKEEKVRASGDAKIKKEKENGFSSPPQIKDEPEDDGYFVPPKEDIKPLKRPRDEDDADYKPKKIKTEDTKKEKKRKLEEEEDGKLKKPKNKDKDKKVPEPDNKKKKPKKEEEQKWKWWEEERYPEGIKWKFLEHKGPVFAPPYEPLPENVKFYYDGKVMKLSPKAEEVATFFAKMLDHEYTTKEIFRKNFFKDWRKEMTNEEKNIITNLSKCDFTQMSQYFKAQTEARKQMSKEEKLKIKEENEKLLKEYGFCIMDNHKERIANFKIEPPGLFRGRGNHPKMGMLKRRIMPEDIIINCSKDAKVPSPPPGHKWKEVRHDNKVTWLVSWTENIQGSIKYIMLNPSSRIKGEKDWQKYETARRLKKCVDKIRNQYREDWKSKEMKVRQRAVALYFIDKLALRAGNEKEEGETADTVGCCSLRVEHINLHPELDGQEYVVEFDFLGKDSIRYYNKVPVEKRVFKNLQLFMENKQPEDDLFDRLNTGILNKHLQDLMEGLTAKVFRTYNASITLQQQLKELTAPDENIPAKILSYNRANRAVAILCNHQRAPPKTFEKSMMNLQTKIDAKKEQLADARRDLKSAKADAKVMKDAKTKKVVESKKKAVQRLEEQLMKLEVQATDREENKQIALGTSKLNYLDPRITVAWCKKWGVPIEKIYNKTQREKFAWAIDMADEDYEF
In words: Inhibition of human DNA topoisomerase 1 assessed as induction of enzyme-dependent DNA cleavage relative to 1 uM camptothecin.

In another assay the test system is OVCAR-3. Nature of the assay: Cytotoxicity against human OVCAR-3 cells. Type of assay: functional. The gist of the method:
as §1

The nature of assay [2]: Induction of cell growth in human NCI60 cell sat 10 uM. In kind it is functional.

Activity calls are given as the source filed them. The calls are words filed in the database; no cut-off is given here. Bounds are passed on as bounds.

As usually defined, the GI50 is the concentration at which growth is held to half of that of the control. Lower therefore signals more potent growth inhibition. For the compound `COc1cc2c3c(n(C)c(=O)c2cc1OC)-c1cc2c(cc1C3=O)OCO2`, the 50% growth inhibitory concentration (GI50) with SN12C was found to be 68000 nM; in the assay on HOP-62, 1300 nM; with SF-539, 41000 nM; with MDA-MB-435, 96000 nM; in the assay on DU-145, 37000 nM; with HCT-116 it was 35000 nM. The compound further gave a 50% growth inhibitory concentration (GI50) in the assay with UACC-62 of 4200 nM.
For the compound `O=c1c2ccccc2cc2n1Cc1cc3ccccc3nc1-2` [ROSETTACIN], the 50% growth inhibitory concentration (GI50) in the assay on SN12C and with DU-145 was above 100000 nM each time.
The term inhibition denotes the relative decrease from the control value, in per cent. Take `NCCCCCCNCc1c2c(nc3ccccc13)-c1cc3ccccc3c(=O)n1C2`: the concentration for 50% growth inhibition (GI50) came to 510 nM with SN12C; 1200 nM with HOP-62; 740 nM in the assay with SF-539; 1500 nM in the assay on MDA-MB-435; 330 nM in the assay on DU-145; 630 nM in the assay on HCT-116. Besides, the 50% growth inhibitory concentration (GI50) in the assay with UACC-62 was 2000 nM; in the assay with OVCAR-3, 1400 nM. The inhibition in assay [1] turned out to be 50%.
For the compound `CC[C@@]1(O)C(=O)OCc2c1cc1n(c2=O)Cc2cc3ccccc3nc2-1` [CAMPTOTHECIN], the GI50 turned out to be 20 nM with SN12C; 10 nM in the assay with HOP-62; 10 nM in the assay with SF-539; 40 nM with MDA-MB-435; 10 nM in the assay on DU-145; 30 nM in the assay on HCT-116. This compound displayed a GI50 with UACC-62 of 10 nM.
In the case of `NCCCCCCCNCc1c2c(nc3ccccc13)-c1cc3ccccc3c(=O)n1C2`, in assay [1], the inhibition was 50%.
As for `NCCCCCNCc1c2c(nc3ccccc13)-c1cc3ccccc3c(=O)n1C2`, the concentration for 50% growth inhibition (GI50) in the assay with SN12C is 3200 nM; with HOP-62 it was 2600 nM; with SF-539 it was 7200 nM; in the assay on MDA-MB-435 it was 12600 nM; in the assay with DU-145, 1100 nM; with HCT-116, 3200 nM. Besides, the figures for the GI50 in the assay with UACC-62 and in the assay on OVCAR-3 were 1900 nM and 8100 nM, respectively. In addition, the inhibition in [1] was found to be 25%.
`NCCCCCCCCCCCNCc1c2c(nc3ccccc13)-c1cc3ccccc3c(=O)n1C2`: in assay [1], the inhibition result is “inactive”.
Regarding `Cl.NCCCCCCCCCCNCc1c2c(nc3ccccc13)-c1cc3ccccc3c(=O)n1C2`, in assay [1], the inhibition entry was “inactive”. Besides, the Activity in assay [2] is on record as 30%.
Take `NCCNCc1c2c(nc3ccccc13)-c1cc3ccccc3c(=O)n1C2`: the GI50 with SN12C is 1500 nM; in the assay on HOP-62 it was 1400 nM; in the assay on SF-539, 8300 nM; in the assay on MDA-MB-435, 11000 nM; in the assay with DU-145, 1400 nM; with HCT-116, 1500 nM. Moreover, the 50% growth inhibitory concentration (GI50) came to 12600 nM in the assay on UACC-62 and 1700 nM in the assay with OVCAR-3. Moreover, the inhibition in assay [1] turned out to be 75%.
In the case of `COc1cc2c3c(n(CCCNCCO)c(=O)c2cc1OC)-c1cc2c(cc1C3=O)OCO2` [LMP-744], the concentration for 50% growth inhibition (GI50) in the assay on SN12C is below 10 nM; in the assay on HOP-62 it was 20 nM; with SF-539, 40 nM; with MDA-MB-435, 790 nM; in the assay with DU-145, below 10 nM; in the assay with HCT-116, 100 nM. Moreover, the 50% growth inhibitory concentration (GI50) with UACC-62 came to 30 nM; in the assay with OVCAR-3, 500 nM. In assay [1], the inhibition result is “Active”.
On to `NCCCNCc1c2c(nc3ccccc13)-c1cc3ccccc3c(=O)n1C2`, for which the GI50 came to 2100 nM with SN12C; 9800 nM in the assay with HOP-62; 4900 nM with SF-539; 6800 nM in the assay on MDA-MB-435; 1100 nM with DU-145; 1500 nM in the assay with HCT-116. The concentration for 50% growth inhibition (GI50) in the assay on UACC-62 stood at 4800 nM; in the assay on OVCAR-3 it was 1400 nM. Besides, the inhibition in assay [1] was 50%.
For `NCCCCCCCCCNCc1c2c(nc3ccccc13)-c1cc3ccccc3c(=O)n1C2`, the inhibition in assay [1] came to 25%.
On the same count and under the same terms, in the case of `NCCCCNCc1c2c(nc3ccccc13)-c1cc3ccccc3c(=O)n1C2` it was 75%.
As for `NCCCCCCCCCCCCNCc1c2c(nc3ccccc13)-c1cc3ccccc3c(=O)n1C2`, the GI50 in the assay on SN12C worked out at 2500 nM; in the assay with HOP-62, 6500 nM; in the assay with SF-539, 1800 nM; with MDA-MB-435, 1700 nM; in the assay on DU-145, 2000 nM; in the assay with HCT-116 it was 2000 nM. The 50% growth inhibitory concentration (GI50) in the assay on UACC-62 and in the assay with OVCAR-3 was 1900 nM each time. For the same compound, in assay [1], the inhibition entry was “inactive”.
Regarding `NCCCCCCCCNCc1c2c(nc3ccccc13)-c1cc3ccccc3c(=O)n1C2`, the GI50 in the assay on SN12C came out at 1800 nM; in the assay with HOP-62, 2800 nM; in the assay on SF-539 it was 1900 nM; with MDA-MB-435, 3100 nM; in the assay on DU-145, 1100 nM; with HCT-116 it was 1800 nM. Besides, the 50% growth inhibitory concentration (GI50) was found to be 1800 nM in the assay with UACC-62 and 2500 nM in the assay with OVCAR-3. For the same compound, the inhibition in assay [1] amounted to 25%.
